# ChEMBL document CHEMBL5724801, “EUbOPEN Chemogenomics Library - Multiplex” (2024)
# Values joined by “and” are separate entries in the source; they are usually repeats but may differ in a detail not shown here. Equal entries are not always repeated.
# Test system: U2OS
# Experiment: Multiplex assay against U2OS
# Type: toxicity, cell-based
# Settings: human
# Outline: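 Cells stained live at seeding with Hoechst33342, BioTracker Green Microtubule Cytoskeleton Dye, MitoTracker Red and Annexin V Alexa Fluor 680 were imaged on a CQ1 microscope at 37°C and 5% CO2 after compound addition. Their classification by CellPathfinder machine-learning gating ran from Hoechst high-intensity objects versus normal cells, to healthy, pyknosed or fragmented nuclei among normal cells, to mitotic or apoptotic among pyknosed cells. Tubulin, mitochondrial-mass and membrane-permeability phenotypes are per cents of healthy-nucleus cells.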
# [1] = 12 h, 1 µM, compound concentration 1 uM
# [2] = 12 h, 10 µM, compound concentration 10 uM
# [3] = 24 h, 1 µM, compound concentration 1 uM
# [4] = 24 h, 10 µM, compound concentration 10 uM
# [5] = 48 h, 1 µM, compound concentration 1 uM
# [6] = 48 h, 10 µM, compound concentration 10 uM
compound,measurement,setting,value
CC(C)(C)c1cc(NC(=O)Nc2ccc(-c3cn4c(n3)sc3cc(OCCN5CCOCC5)ccc34)cc2)no1 [QUIZARTINIB],Population Apoptotic (%),[1],48% and 78%
same,Population Fragmented Nuclei (%),[1],24% and 17%
same,Population Healthy Nuclei (%),[1],61% and 70%
same,Population Hoechst High Intensity Objects (%),[1],6% and 1%
same,Population Membrane Permeable-Phenotype (%),[1],13% and 6%
same,Population Mitochondria Different-Phenotype (%),[1],4% and 6%
same,Population Mitotic Cells (%),[1],51% and 21%
same,Population Normal (%),[1],93% and 98%
same,Population Pyknosed Nuclei (%),[1],14% and 11%
same,Population Tubulin-Different-Phenotype (%),[1],8% and 4%
same,Total Cell Count,[1],213 and 119
same,Population Apoptotic (%),[2],58% and 23%
same,Population Fragmented Nuclei (%),[2],30% and 11%
same,Population Healthy Nuclei (%),[2],47% and 65%
same,Population Hoechst High Intensity Objects (%),[2],13% and 6%
same,Population Membrane Permeable-Phenotype (%),[2],85% and 62%
same,Population Mitochondria Different-Phenotype (%),[2],26% and 33%
same,Population Mitotic Cells (%),[2],41% and 76%
same,Population Normal (%),[2],86% and 94%
same,Population Pyknosed Nuclei (%),[2],21% and 22%
same,Population Tubulin-Different-Phenotype (%),[2],76% and 54%
same,Total Cell Count,[2],197 and 100
same,Population Apoptotic (%),[3],57% and 62%
same,Population Fragmented Nuclei (%),[3],25% and 15%
same,Population Healthy Nuclei (%),[3],56% and 72%
same,Population Hoechst High Intensity Objects (%),[3],2% and 0%
same,Population Membrane Permeable-Phenotype (%),[3],15% and 9%
same,Population Mitochondria Different-Phenotype (%),[3],8% and 4%
same,Population Mitotic Cells (%),[3],42% and 37%
same,Population Normal (%),[3],97% and 99%
same,Population Pyknosed Nuclei (%),[3],17% and 12%
same,Population Tubulin-Different-Phenotype (%),[3],7% and 5%
same,Total Cell Count,[3],234 and 134
same,Population Apoptotic (%),[4],63% and 51%
same,Population Healthy Nuclei (%),[4],34% and 58%
same,Population Hoechst High Intensity Objects (%),[4],11% and 2%
same,Population Membrane Permeable-Phenotype (%),[4],55% and 40%
same,Population Mitochondria Different-Phenotype (%),[4],38% and 32%
same,Population Mitotic Cells (%),[4],36% and 48%
same,Population Normal (%),[4],88% and 97%
same,Population Pyknosed Nuclei (%),[4],30%
same,Population Tubulin-Different-Phenotype (%),[4],45% and 30%
same,Total Cell Count,[4],195 and 96
same,Population Apoptotic (%),[5],60% and 73%
same,Population Fragmented Nuclei (%),[5],21% and 16%
same,Population Healthy Nuclei (%),[5],61% and 72%
same,Population Hoechst High Intensity Objects (%),[5],3% and 2%
same,Population Membrane Permeable-Phenotype (%),[5],7% and 9%
same,Population Mitochondria Different-Phenotype (%),[5],2% and 7%
same,Population Mitotic Cells (%),[5],39% and 26%
same,Population Normal (%),[5],96% and 97%
same,Population Pyknosed Nuclei (%),[5],16% and 10%
same,Population Tubulin-Different-Phenotype (%),[5],3% and 6%
same,Total Cell Count,[5],297 and 180
same,Population Apoptotic (%),[6],72% and 56%
same,Population Fragmented Nuclei (%),[6],33% and 19%
same,Population Healthy Nuclei (%),[6],25% and 48%
same,Population Hoechst High Intensity Objects (%),[6],9% and 5%
same,Population Membrane Permeable-Phenotype (%),[6],41% and 35%
same,Population Mitochondria Different-Phenotype (%),[6],33%
same,Population Mitotic Cells (%),[6],27% and 43%
same,Population Normal (%),[6],90% and 94%
same,Population Pyknosed Nuclei (%),[6],40% and 32%
same,Population Tubulin-Different-Phenotype (%),[6],33% and 28%
same,Total Cell Count,[6],219 and 98
